Assay results reported in ChEMBL document CHEMBL3259569 (J Med Chem, 2014).
The source made the active and inactive calls. No cut-off for these calls is given here.

Columns and labels:
MCF7 = assay: Cytotoxicity against human MCF7 cells by MTT assay; assay type: functional, cell-based
TSGH = assay: Cytotoxicity against human TSGH cells by MTT assay; assay type: functional, cell-based
[1] = Cytotoxicity against human MKN45 cells by MTT assay; assay type: functional, cell-based; details: MKN-45
HT-29 = assay: Cytotoxicity against human HT-29 cells by MTT assay; assay type: functional, cell-based
HCT-116 [2] = assay: Induction of apoptosis in human HCT116 cells assessed as increase in p53 protein level at 0.1 to 3 uM after 24 hrs by immunoblotting analysis; assay type: functional, cell-based
HCT-116 [3] = assay: Cytotoxicity against p53 knock down human HCT116 cells at 0.1 to 3 uM after 72 hrs by MTT assay; assay type: functional, cell-based
HCT-116 [4] = assay: Induction of apoptosis in p53 knock down human HCT116 cells assessed as caspase-3 activation at 1 uM after 24 hrs by immunoblotting analysis; assay type: functional, cell-based
HCT-116 [5] = assay: Induction of apoptosis in human HCT116 cells assessed as caspase-3 activation after 24 hrs by Western blotting analysis; assay type: functional, cell-based
How it was run: (§1)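 HCT116 cells treated with indicated concentrations for 24 h; lysates probed by Western blot for caspase 3 and PARP cleavage.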

HCT-116 [6] = assay: Induction of apoptosis in human HCT116 cells assessed as PARP cleavage after 24 hrs by Western blotting analysis; assay type: functional, cell-based; how it was run: as §1
HCT-116 [7] = assay: Induction of apoptosis in human HCT116 cells assessed as caspase-3 activation at 3 uM after 24 hrs by Western blotting analysis in presence of Z-VAD-FMK; assay type: functional, cell-based
How it was run: (§2)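 HCT116 cells treated 24 h with 3 μM compound with or without 20 μM z-VAD-fmk pan-caspase inhibitor; caspase 3 and PARP assessed by Western blot.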

HCT-116 [8] = assay: Induction of apoptosis in human HCT116 cells assessed as PARP cleavage at 3 uM after 24 hrs by Western blotting analysis in presence of Z-VAD-FMK; assay type: functional, cell-based; how it was run: as §2
Histone deacetylase 2 = Histone deacetylase 2 (Homo sapiens, UniProt Q92769)
Histone deacetylase 5 = Histone deacetylase 5 (Homo sapiens, UniProt Q9UQL6); assay: Inhibition of HDAC5 (unknown origin) by fluorescence assay
Histone deacetylase 8 = target: T1, Histone deacetylase 8 (Homo sapiens, UniProt Q9BY41); assay: Inhibition of HDAC8 (unknown origin) by fluorescence assay
T1 sequence (Q9BY41 whole entry): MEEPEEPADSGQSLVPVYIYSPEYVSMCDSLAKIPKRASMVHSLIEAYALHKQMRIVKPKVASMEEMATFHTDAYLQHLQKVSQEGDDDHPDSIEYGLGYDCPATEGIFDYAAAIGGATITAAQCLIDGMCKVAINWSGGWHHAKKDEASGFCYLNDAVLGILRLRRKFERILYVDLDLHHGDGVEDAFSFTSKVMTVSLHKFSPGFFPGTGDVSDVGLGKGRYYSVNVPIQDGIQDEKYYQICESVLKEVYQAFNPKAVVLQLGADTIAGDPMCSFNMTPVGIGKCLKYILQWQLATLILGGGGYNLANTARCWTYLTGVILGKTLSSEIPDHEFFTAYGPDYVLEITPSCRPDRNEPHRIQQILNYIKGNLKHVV
How it was run: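 Run by a contract testing lab. Compounds were dissolved in DMSO and tested in 10-dose IC50 mode, using 3-fold serial dilution starting at 10 μM. IC50 was taken from the dose series.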

HCT-116 [9] = assay: Anticancer activity against human HCT116 cells assessed as disruption of 3-dimensional spheroid structure after 72 hrs by phase-contrast light microscopic analysis; assay type: functional, cell-based
How it was run: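 HCT116 cells (4 × 10^3/well) grown 5 days in semisolid GFR-Matrigel/10% FBS-DMEM (1:1) to form 3D spheres, then exposed to compound for 72 h; sphere structure examined by phase-contrast light microscopy.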

HCT-116 [10] = assay: Antitumor activity against human HCT116 cells xenografted in nude athymic mouse assessed as tumor growth inhibition at 25 mg/kg/day, po after 2 to 16 days relative to control; assay type: functional; details: read-out: TGI
HCT-116 [11] = assay: Antitumor activity against human HCT116 cells xenografted in nude athymic mouse assessed as tumor growth inhibition at 100 mg/kg/day, po after 2 to 16 days relative to control; assay type: functional; details: read-out: TGI
HCT-116 [12] = assay: Antitumor activity against human HCT116 cells xenografted in po dosed nude athymic mouse assessed as tumor growth inhibition after 2 to 16 days; assay type: functional, organism-based
Mus musculus = assay: Toxicity in ICR mouse at 400 to 1000 mg/kg, po treated for 7 days measured for 1 week; assay type: organism-based; parameters: dose 400-1000 mg/kg, route oral; details: in vivo, 168 h
How it was run: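 ICR mice fasted overnight, then given vehicle (0.2 mL/20 g) or compound orally at 400, 600 or 1000 mg/kg (n = 10/group) daily for 7 days, then monitored 1 week; weighed daily for 1 week, then twice weekly; 2/10 deaths defines toxic dose.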

[13] = Clearance in ICR mouse at 2 mg/kg, iv by LC-MS/MS analysis; assay type: ADME, organism-based; parameters: dose 2 mg/kg, route intravenous; details: in vivo
[14] = Volume of distribution at steady state in ICR mouse at 2 mg/kg, iv by LC-MS/MS analysis; assay type: ADME, organism-based; parameters: dose 2 mg/kg, route intravenous; details: in vivo, read-out: Vdss
[15] = Half life in ICR mouse at 10 mg/kg, po by LC-MS/MS analysis; assay type: ADME, organism-based; parameters: dose 10 mg/kg, route oral; details: in vivo
[16] = Cmax in ICR mouse at 10 mg/kg, po by LC-MS/MS analysis; assay type: ADME, organism-based; parameters: dose 10 mg/kg, route oral; details: in vivo
[17] = Tmax in ICR mouse at 10 mg/kg, po by LC-MS/MS analysis; assay type: ADME, organism-based; parameters: dose 10 mg/kg, route oral; details: in vivo
[18] = Oral bioavailability in ICR mouse at 10 mg/kg by LC-MS/MS analysis; assay type: ADME, organism-based; details: in vivo
[19] = Cytotoxicity against human H460 cells by MTT assay; assay type: functional, cell-based; details: NCI-H460
How it was run: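 Antiproliferative IC50 in H460 cells; mean ± SD of at least three independent experiments.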

PC-3 = assay: Cytotoxicity against human PC3 cells by MTT assay; assay type: functional, cell-based
[20] = Cytotoxicity against human HSC3 cells by MTT assay; assay type: functional, cell-based; details: HSC-3
A549 = assay: Cytotoxicity against human A549 cells by MTT assay; assay type: functional, cell-based
[21] = target: T2, Histone deacetylase (Homo sapiens) (UniProt Q13547+O15379+Q9UBN7+Q92769+Q9UQL6+Q8WUI4+Q9BY41+Q96DB2+P56524+Q9UKV0+Q969S8); details: HCT-116, 1 uM
[22] = target: T2, Histone deacetylase (Homo sapiens); details: HCT-116, 1 uM; remark: listed apart in the source

Chain of Histone deacetylase 5 (Q9UQL6 whole entry): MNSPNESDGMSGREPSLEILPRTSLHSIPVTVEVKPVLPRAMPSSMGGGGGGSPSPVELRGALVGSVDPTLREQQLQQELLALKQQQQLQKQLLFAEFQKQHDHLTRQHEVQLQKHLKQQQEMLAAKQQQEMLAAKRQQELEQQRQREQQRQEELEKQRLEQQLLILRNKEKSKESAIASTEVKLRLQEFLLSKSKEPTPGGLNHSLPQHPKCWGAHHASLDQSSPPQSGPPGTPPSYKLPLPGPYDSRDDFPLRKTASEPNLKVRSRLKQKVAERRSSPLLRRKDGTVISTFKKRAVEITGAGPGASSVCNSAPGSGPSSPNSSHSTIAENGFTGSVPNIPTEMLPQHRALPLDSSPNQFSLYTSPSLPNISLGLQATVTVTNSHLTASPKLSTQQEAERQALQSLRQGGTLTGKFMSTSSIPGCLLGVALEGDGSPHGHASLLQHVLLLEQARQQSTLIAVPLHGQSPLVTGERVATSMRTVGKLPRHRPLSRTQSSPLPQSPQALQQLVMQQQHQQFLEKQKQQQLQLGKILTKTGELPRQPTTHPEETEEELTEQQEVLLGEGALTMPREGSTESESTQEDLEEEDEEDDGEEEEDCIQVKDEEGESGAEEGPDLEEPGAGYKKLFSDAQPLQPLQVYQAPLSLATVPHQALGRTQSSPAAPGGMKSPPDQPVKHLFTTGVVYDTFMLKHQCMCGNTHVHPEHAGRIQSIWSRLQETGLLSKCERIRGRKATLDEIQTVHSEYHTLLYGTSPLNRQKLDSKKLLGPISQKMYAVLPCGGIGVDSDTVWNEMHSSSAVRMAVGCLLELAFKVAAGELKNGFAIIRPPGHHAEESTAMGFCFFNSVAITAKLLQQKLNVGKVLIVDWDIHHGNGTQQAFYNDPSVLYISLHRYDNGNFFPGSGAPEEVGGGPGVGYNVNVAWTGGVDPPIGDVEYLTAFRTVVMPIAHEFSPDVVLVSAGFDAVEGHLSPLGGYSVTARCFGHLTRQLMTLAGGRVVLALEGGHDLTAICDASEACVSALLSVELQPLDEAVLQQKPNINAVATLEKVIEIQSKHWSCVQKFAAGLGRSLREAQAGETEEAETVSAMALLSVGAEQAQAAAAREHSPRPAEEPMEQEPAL
Chain of Histone deacetylase 2 (Q92769 whole entry): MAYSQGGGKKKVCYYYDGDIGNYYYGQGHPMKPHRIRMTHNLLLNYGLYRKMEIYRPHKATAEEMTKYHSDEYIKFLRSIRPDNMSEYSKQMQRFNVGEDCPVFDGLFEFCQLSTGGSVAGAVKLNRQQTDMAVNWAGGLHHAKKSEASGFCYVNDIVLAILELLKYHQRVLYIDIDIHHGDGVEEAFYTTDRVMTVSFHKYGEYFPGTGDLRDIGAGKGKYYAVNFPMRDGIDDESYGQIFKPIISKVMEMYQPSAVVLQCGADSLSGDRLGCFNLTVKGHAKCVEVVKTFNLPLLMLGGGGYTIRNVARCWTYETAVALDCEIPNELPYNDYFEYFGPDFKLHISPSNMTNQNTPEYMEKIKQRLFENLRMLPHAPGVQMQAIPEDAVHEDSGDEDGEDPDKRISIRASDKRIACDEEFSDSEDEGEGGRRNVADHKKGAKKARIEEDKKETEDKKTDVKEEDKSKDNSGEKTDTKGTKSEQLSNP

`O=C(/C=C/c1cccc(S(=O)(=O)n2ccc3cccnc32)c1)NO` showed an IC50 (MCF7) of 1330 nM, an IC50 (TSGH) of 2100 nM and an IC50 [1] of 2510 nM. The IC50 (HT-29) was 1240 nM, the Activity (HCT-116 [2]) was “Active” and the Activity (HCT-116 [3]) was “inactive”. For the same molecule, the Activity (HCT-116 [4]) was “inactive”, the Activity (HCT-116 [5]) was “Dose-dependent effect” and the Activity (HCT-116 [6]) was “Dose-dependent effect”. For the same molecule, the Activity (HCT-116 [7]) was “inactive”, the Activity (HCT-116 [8]) was “inactive” and the IC50 (Histone deacetylase 2) was 1160 nM. For the same molecule, the IC50 (Histone deacetylase 5) was 8730 nM, the IC50 (Histone deacetylase 8) was 1390 nM and the Activity (HCT-116 [9]) was “Dose-dependent effect”. For the same molecule, the inhibition in vivo at 25 mg/kg/day (HCT-116 [10]) was 55.8%, the inhibition in vivo at 100 mg/kg/day (HCT-116 [11]) was 66.9% and the TGI (HCT-116 [12]) was “Dose-dependent effect”. For the same molecule, the Activity (Mus musculus) was “Non-toxic”, the clearance [13] was 127 mL/min/kg and the Vd [14] was 9.8 L/kg. The half-life [15] was 2.4 h, the Cmax [16] was 409 ng/mL and the Tmax [17] was 0.3 h. For the same molecule, the bioavailability [18] was 33%, the IC50 [19] was 570 nM and the IC50 (PC-3) was 1630 nM. For the same molecule, the IC50 [20] was 660 nM, the IC50 (A549) was 1330 nM and the inhibition [21] was “inactive”. For the same molecule, the inhibition [22] was “inactive”.
